According to paper PMC2585546 (Bioorganic & medicinal chemistry, 2008):

Assays:
RNA A [1] = assay: Thiazole orange fluorescence enhancement on RNA binding
RNA B = assay: Thiazole orange fluorescence enhancement on RNA binding; design: species or system human; conditions: thiazole orange 2.6 µM, RNA 2 µM
Procedure, shortened: (§1)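 Fold rise in thiazole orange fluorescence, with the dye at 2.6 µM and each RNA at 2 µM. RNA A is an in vitro selected aptamer stem-loop, used as supplied. RNA B (human pre-miRNA 23b sequence) and control stem-loop RNA C were 2'-ACE-deprotected (100 mM acetic acid, TEMED to pH 3.8, 60 °C, 30 min), phenol/chloroform-extracted, ethanol-precipitated and kept in water at −20 °C.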

RNA C = assay: as above; conditions: thiazole orange 2.6 µM, RNA 2 µM
Procedure, shortened: as §1

RNA A [2] = assay: Thiazole orange fluorescent intercalator displacement; assay type: binding; conditions: read-out: Dissociation constants (FID); apparent KD from IC50, competitive model; 50 mM Bis-Tris·HCl pH 7.0, 100 mM NaCl, 10 mM MgCl2, 50 nM thiazole orange, 100 nM RNA A, 25 °C; average of three independent measurements ± SD

Fold stimulation of thiazole orange fluorescence by RNA A (RNA A [1]; thiazole orange 50 nM, RNA A 100 nM) | Fold enhancement of thiazole orange fluorescence by RNA A (RNA A [1]; thiazole orange 2.6 µM, RNA 2 µM) | Fold enhancement of thiazole orange fluorescence by RNA B (RNA B) | Fold enhancement of thiazole orange fluorescence by control RNA C (RNA C) | Kd (RNA A [2]) | SMILES
~20 fold | 2308 fold | 977 fold | 96 fold | – | CN1C(=Cc2cc[n+](C)c3ccccc23)Sc2ccccc21 [thiazole orange]
– | – | – | – | > 60 µM | NC[C@@H]1O[C@H](O[C@H]2[C@@H](O)[C@H](O[C@H]3[C@@H](O)[C@H](N)C[C@H](N)[C@H]3O[C@H]3O[C@H](CN)[C@@H](O)[C@H](O)[C@H]3N)O[C@@H]2CO)[C@H](N)[C@@H](O)[C@@H]1O [compound 7, neomycin]
– | – | – | – | > 100 µM | NC[C@H]1O[C@H](O[C@H]2[C@H](O)[C@@H](O[C@H]3O[C@H](CO)[C@@H](O)[C@H](N)[C@H]3O)[C@H](N)C[C@@H]2N)[C@H](O)[C@@H](O)[C@@H]1O [compound 8, kanamycin]
